# In PubChem BioAssay AID623920 (The Scripps Research Institute Molecular Screening Center, 2012):
# “And” between values parts separate entries of the source, which are not always exact repeats. Equal entries are not always repeated. The source made the active and inactive calls.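 The calls were made as follows: active = compounds halving RecBCD DNA-cutting activity at 52000 nM or lower IC50; inactive = the rest.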
# Target: RecBCD enzyme subunit RecC (Escherichia coli (strain K12)) + RecBCD enzyme subunit RecB (Escherichia coli (strain K12)) (UniProt P07648+P08394)
# Sequence (P07648 whole entry, looked up): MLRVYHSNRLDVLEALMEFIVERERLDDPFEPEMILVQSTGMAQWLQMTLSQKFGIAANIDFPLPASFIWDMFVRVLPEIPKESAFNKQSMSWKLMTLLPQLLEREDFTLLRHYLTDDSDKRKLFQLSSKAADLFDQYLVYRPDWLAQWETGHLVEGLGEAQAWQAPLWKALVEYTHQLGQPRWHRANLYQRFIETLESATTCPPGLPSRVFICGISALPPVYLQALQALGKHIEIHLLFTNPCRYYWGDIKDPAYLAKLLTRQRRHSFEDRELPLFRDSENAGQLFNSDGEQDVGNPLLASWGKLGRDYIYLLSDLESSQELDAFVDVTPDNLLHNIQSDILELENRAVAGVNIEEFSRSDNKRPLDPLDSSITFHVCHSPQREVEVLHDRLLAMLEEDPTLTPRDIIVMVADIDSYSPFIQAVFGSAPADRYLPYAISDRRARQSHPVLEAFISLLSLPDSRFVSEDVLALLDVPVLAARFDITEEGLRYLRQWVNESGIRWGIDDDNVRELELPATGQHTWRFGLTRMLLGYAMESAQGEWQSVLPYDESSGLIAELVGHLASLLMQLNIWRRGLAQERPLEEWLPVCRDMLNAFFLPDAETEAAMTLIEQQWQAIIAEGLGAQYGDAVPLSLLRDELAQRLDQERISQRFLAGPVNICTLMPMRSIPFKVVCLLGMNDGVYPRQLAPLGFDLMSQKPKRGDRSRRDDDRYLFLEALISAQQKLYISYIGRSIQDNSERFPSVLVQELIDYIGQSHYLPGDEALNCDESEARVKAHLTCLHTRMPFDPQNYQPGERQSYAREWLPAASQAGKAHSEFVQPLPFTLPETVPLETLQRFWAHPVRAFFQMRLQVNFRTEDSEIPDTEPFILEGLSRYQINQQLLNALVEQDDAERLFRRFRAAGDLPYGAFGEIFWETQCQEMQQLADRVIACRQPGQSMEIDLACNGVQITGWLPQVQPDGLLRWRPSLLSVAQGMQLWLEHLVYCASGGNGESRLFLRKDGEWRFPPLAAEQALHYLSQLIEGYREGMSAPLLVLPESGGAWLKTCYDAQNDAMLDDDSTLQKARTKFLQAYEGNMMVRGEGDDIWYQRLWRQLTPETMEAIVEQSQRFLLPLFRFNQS
# Sequence (P08394 whole entry, looked up): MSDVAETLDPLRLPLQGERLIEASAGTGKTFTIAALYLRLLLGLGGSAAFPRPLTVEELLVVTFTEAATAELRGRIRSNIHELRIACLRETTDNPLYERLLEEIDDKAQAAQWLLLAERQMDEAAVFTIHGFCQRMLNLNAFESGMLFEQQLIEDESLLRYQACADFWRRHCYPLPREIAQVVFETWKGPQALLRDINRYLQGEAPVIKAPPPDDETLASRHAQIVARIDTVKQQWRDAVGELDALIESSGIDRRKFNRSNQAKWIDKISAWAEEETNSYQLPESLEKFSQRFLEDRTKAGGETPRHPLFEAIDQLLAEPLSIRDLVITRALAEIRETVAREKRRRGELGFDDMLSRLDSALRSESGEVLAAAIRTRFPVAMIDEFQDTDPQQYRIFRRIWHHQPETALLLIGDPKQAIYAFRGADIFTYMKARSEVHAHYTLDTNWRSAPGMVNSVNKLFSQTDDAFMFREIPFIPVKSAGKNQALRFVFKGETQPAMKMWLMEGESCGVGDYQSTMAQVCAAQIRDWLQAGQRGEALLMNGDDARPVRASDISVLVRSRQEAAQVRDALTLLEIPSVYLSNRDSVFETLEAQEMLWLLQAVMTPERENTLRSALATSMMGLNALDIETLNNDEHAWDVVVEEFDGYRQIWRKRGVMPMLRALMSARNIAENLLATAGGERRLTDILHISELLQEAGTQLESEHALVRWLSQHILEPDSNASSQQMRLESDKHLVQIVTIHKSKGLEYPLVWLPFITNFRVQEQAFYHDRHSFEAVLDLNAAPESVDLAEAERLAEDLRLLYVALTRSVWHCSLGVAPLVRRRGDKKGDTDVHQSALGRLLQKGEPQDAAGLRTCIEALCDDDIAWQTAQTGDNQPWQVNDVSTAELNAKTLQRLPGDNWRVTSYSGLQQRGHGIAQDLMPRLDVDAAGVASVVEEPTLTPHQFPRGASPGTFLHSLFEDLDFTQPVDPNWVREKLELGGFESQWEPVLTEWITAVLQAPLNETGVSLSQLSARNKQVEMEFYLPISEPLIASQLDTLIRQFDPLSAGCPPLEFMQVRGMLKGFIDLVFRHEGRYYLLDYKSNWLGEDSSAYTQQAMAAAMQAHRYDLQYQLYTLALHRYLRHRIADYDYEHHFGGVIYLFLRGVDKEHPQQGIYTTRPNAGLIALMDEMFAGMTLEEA
# Assay: RecBCD dsDNA exonuclease inhibition potency – biochemical, radioactivity readout, powder samples, counter-screen for AddAB inhibitor project, dose response (AID 623920)
# Settings: purified RecBCD, [3H] dsDNA nuclease, TCA-soluble radioactivity
# How it was run: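 System – purified E. coli RecBCD · Input – RecBCD enzyme at 0.15 units (4.5 nM) per reaction · Reagent – [3H] T7 dsDNA, 6 µM nucleotides · Timing – compound with enzyme on ice first, nuclease reaction 20 min at 37 °C · Signal – TCA-soluble radioactivity by scintillation · Replication – triplicate measurement per compound dose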
row,Compound,IC50
1,NC(=O)c1ccsc1NC(=O)COC(=O)c1ccc([N+](=O)[O-])o1,> 100 µM (inactive)
2,CCn1cc(C(=O)O)c(=O)c2cnc(N3CCN(C(=S)NC4CC5CCC4C5)CC3)nc21 (stereo unspecified),inactive
3,CCn1cc(C(=O)O)c(=O)c2cnc(N3CCN(C(=S)Nc4ccc(Cl)cc4)CC3)nc21,11 µM
4,Cc1cccnc1NC(=O)c1ccc([N+](=O)[O-])o1,> 100 µM (inactive)
5,O=C(Nc1cccc(NC(=O)c2ccccc2Cl)c1)c1ccc([N+](=O)[O-])o1,> 100 µM (inactive)
6,CCn1cc(C(=O)O)c(=O)c2cnc(N3CCN(C(=S)Nc4cccc(C(F)(F)F)c4)CC3)nc21,4 µM
7,O=C(Nc1ncccn1)c1ccc([N+](=O)[O-])o1,> 100 µM (inactive)
8,O=C(NCc1cccnc1)c1ccc([N+](=O)[O-])o1,> 100 µM (inactive)
9,CCn1cc(C(=O)O)c(=O)c2cnc(N3CCN(C(=S)Nc4ccccc4C(F)(F)F)CC3)nc21,13 µM and 40 µM
10,CCn1cc(C(=O)O)c(=O)c2cc(F)c(N3CCN(C(=S)Nc4cccc(C(F)(F)F)c4)CC3)cc21,3 µM
11,Cc1ccc2nc(/C(C#N)=C\c3ccc([N+](=O)[O-])o3)[nH]c2c1,> 100 µM (inactive)
12,O=C(Nc1ccc(N2CCOCC2)cc1)c1ccc([N+](=O)[O-])o1,> 100 µM (inactive)
13,O=C(OCC(=O)c1cccs1)c1ccc([N+](=O)[O-])o1,> 100 µM (inactive)
14,CCn1cc(C(=O)O)c(=O)c2cnc(N3CCN(C(=S)NC(C)c4ccccc4)CC3)nc21 (stereo unspecified),18 µM
15,CCn1cc(C(=O)O)c(=O)c2cnc(N3CCN(C(=S)NCc4ccccc4)CC3)nc21,20 µM
16,C=CCn1c(Sc2ncc([N+](=O)[O-])s2)n[nH]c1=O,> 166 µM (inactive)
17,CC(=O)Nc1ccc2nc(NC(=O)c3ccc([N+](=O)[O-])o3)sc2c1,> 100 µM (inactive)
18,CCn1cc(C(=O)O)c(=O)c2cnc(N3CCN(C(=S)NC(=O)c4cccc(C)c4)CC3)nc21,9 µM

# Further lines, results first:
row,IC50,Compound
1,51 µM,N#Cc1c(NC(=O)c2ccc([N+](=O)[O-])o2)sc2c1CCC2
2,inactive,N#Cc1c(NC(=O)c2ccco2)sc2c1CCC2
3,> 100 µM (inactive),Cc1ccc(C(=O)Nc2sc3c(c2C#N)CCCCC3)o1
4,47 µM,Cc1sc(NC(=O)c2ccc(Br)o2)c(C#N)c1C
5,> 100 µM (inactive),N#Cc1c(NC(=O)c2ccccc2)sc2c1CCC2
6,22 µM,COC(=O)c1c(-c2ccccc2)csc1NC(=O)c1cnccn1
7,33 µM and 42 µM,N#Cc1c(NC(=O)c2cnccn2)sc2c1CCCC2
8,> 100 µM (inactive),N#Cc1c(NC(=O)c2ccc(-c3ccccc3[N+](=O)[O-])o2)sc2c1CCCC2
9,inactive,CNC(=O)c1c(NC(=O)c2nc(SCc3ccccc3)ncc2Cl)sc2c1CCCC2
10,> 100 µM (inactive),CC1(C)Cc2c(sc(NC(=O)c3ccco3)c2C#N)CO1
11,40 µM,CCn1cc(C(=O)O)c(=O)c2cc(F)c(N3CCN(C(=S)Nc4ccccc4C(F)(F)F)CC3)cc21
12,> 100 µM (inactive),N#Cc1c(NC(=O)c2ccccc2C(=O)O)sc2c1CCCC2
13,> 100 µM (inactive),N#Cc1c(NC(=O)c2cccc(F)c2)sc2c1CCCC2
